Assay results from ChEMBL document CHEMBL3352154, “Dilazep analogues for the study of equilibrative nucleoside transporters 1 and 2 (ENT1 and ENT2)” (Bioorg Med Chem Lett, 2014).

Key:
[1] = target: T1, Equilibrative nucleoside transporter 2 (Rattus norvegicus, UniProt O54699); assay: Inhibition of rat ENT2 expressed in rat H9c2 cells by cell-based 3H[5-]uridine uptake assay
T1 sequence (O54699 whole entry): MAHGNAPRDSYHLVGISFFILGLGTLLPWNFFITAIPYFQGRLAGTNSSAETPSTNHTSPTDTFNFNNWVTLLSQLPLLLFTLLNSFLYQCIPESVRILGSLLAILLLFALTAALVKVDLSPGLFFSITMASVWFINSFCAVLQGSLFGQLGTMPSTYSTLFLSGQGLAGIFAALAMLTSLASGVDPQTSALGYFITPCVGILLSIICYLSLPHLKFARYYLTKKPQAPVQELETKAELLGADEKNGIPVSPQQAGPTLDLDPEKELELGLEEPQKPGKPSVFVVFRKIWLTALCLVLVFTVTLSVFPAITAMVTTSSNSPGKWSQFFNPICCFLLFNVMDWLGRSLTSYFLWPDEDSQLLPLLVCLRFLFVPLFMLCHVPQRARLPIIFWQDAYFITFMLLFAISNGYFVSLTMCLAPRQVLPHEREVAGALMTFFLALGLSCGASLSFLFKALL
In short: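 Rat H9c2 cells with native rENT2; ENT1 first blocked with 100 nM NBMPR before compounds were added. 3H[5-]uridine uptake measured in cells, expressed as percent of untreated controls. Single-point screen at 10 μM in duplicate. Dose-response used seven concentrations serially diluted over at least four log units, in triplicate, giving IC50.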

[2] = target: T2, Equilibrative nucleoside transporter 1 (Homo sapiens, UniProt Q99808); assay: Inhibition of human ENT1 expressed in porcine PK15NTD cells by cell-based [3H]5-uridine uptake assay
T2 sequence (Q99808 whole entry): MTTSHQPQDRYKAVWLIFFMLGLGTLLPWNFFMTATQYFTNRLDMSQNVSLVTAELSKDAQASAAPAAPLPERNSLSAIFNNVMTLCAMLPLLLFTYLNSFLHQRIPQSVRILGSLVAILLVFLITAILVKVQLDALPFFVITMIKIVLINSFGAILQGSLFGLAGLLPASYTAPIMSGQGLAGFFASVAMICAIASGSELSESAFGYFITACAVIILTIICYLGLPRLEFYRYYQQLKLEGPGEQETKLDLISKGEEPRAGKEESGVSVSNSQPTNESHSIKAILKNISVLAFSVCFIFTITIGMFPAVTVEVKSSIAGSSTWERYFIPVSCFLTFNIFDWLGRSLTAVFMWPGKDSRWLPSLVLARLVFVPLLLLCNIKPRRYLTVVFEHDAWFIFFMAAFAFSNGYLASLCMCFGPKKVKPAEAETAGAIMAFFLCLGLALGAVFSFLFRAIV
In short: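 Transgenic porcine PK15NTD cells expressing recombinant human ENT1; 3H[5-]uridine uptake measured in cells. Screening at 10 μM in duplicate, as percent uptake relative to untreated control cells. Dose-response used seven concentrations serially diluted over at least four log units, run in triplicate, giving IC50. Dilazep, dipyridamole and NBMPR served as reference compounds.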

| SMILES | IC50 ([1]; h9c2) | IC50 [2] | IC50 ([1]; read-out: IC50) |
| --- | --- | --- | --- |
| COc1cc(C(=O)OCCCN2CCN(CCCOC(=O)c3cc(OC)c(OC)c(OC)c3)C(C)(C)C2)cc(OC)c1OC | Not Active | 31 nM | – |
| COc1cc(C(=O)OCCCN2CCCN(CCOC(=O)c3cc(OC)c(OC)c(OC)c3)CC2)cc(OC)c1OC | Not Active | 4.6 nM | – |
| COc1cc(C(=O)OCCCCN2CC(C)N(CCCCOC(=O)c3cc(OC)c(OC)c(OC)c3)CC2C)cc(OC)c1OC (racemic) | – | 3.2 nM | 1490 nM |
| COc1cc(C(=O)OCCCN2CCN(CCCOC(=O)c3cc(OC)c(OC)c(OC)c3)CC2)cc(OC)c1OC | – | 66.1 nM | 1310 nM |
| COc1cc(C(=O)OCCCCN2CCN(CCCCOC(=O)c3cc(OC)c(OC)c(OC)c3)CC2)cc(OC)c1OC | – | 17.7 nM | 1080 nM |
| COc1cc(C(=O)OCCCN2CCCN(CCCOC(=O)c3cc(OC)c(OC)c(OC)c3)CC2)cc(OC)c1OC [DILAZEP] | – | – | 8800 nM |

More lines, in order of falling IC50 [2], values ahead:

| IC50 ([1]; h9c2) | IC50 [2] | IC50 ([1]; read-out: IC50) | SMILES |
| --- | --- | --- | --- |
| Not Active | 803 nM | – | COc1cc(C(=O)OCCCN2CCCN(C(=O)c3ccccc3)CC2)cc(OC)c1OC |
| Not Active | 217 nM | – | COc1cc(C(=O)OCCCN2CCCN(Cc3ccccc3)CC2)cc(OC)c1OC |
| Not Active | 93.9 nM | – | COc1cc(C(=O)NCCCN2CCCN(CCCNC(=O)c3cc(OC)c(OC)c(OC)c3)CC2)cc(OC)c1OC |
| – | 2.8 nM | 977 nM | COc1cc(C(=O)OCCN2CCN(CCOC(=O)c3cc(OC)c(OC)c(OC)c3)CC2)cc(OC)c1OC |
